Values after ≈ are worked out from the molar mass of the structure shown. Residues, ends and D or L forms follow the SMILES beside them. *: point of attachment. βNA = c1ccc2cc(N*)ccc2c1

We go through two compounds from article PMC10685179 (RSC Advances, 2023).

The test system of test [1] is E. faecalis KA247. Description: Agar well-diffusion, inhibition zone. The following applies: Enterococcus faecalis, KA247, read-out: Average diameter of inhibition zone (ZI). The class given is cell-based, Enterococcus faecalis. The essentials:
(§1)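 Clinical MDR isolates from complicated UTI patients. Suspensions were made in Tryptic Soya and Sabouraud broths from subcultures on Tryptic Soya and Sabouraud agar plates. Agar well diffusion followed CLSI guidelines, with test compounds applied at 10 μM in DMSO. Fosfomycin and fluconazole were positive controls and DMSO the negative control. Zone diameters were read in mm, in triplicate.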
A general note: A growth-free zone around the sample is the usual read-out of agar diffusion tests.

Test [2] concerns S. aureus KA112. Nature of the test: Agar well-diffusion, inhibition zone. In kind it is cell-based, Staphylococcus aureus. The conditions noted are these: Staphylococcus aureus, KA112, read-out: Average diameter of inhibition zone (ZI). The essentials: as §1
Test [3] has as its system E. coli KA780. Description: Agar well-diffusion, inhibition zone. The class given is cell-based, Escherichia coli. The conditions noted are these: Escherichia coli, KA780, read-out: Average diameter of inhibition zone (ZI). The essentials:
as §1

Test [4] relates to P. mirabilis KA320. Description: Agar well-diffusion, inhibition zone. In kind it is cell-based, Proteus mirabilis. The conditions noted are these: Proteus mirabilis, KA320, read-out: Average diameter of inhibition zone (ZI). The method in brief: as §1
Test [5] relates to C. albicans KA205. Description: Agar well-diffusion, inhibition zone. The following applies: Candida albicans, KA205, read-out: Average diameter of inhibition zone (ZI). The class given is cell-based, Candida albicans. The method in brief:
as §1

Test [6] relates to C. tropicalis KA205. Description: Agar well-diffusion, inhibition zone. The class given is cell-based, Candida tropicalis. The conditions noted are these: Candida tropicalis, KA205, read-out: Average diameter of inhibition zone (ZI). The essentials:
as §1

In test [7] the test system is E. faecalis KA247. Nature of the test: Broth microdilution MIC and MBC. The class given is cell-based. The following applies: Enterococcus faecalis, KA247, 24 h.
Test [8] concerns S. aureus KA112. Nature of the test: Broth microdilution MIC and MBC. In kind it is cell-based. The conditions noted are these: Staphylococcus aureus. (In general: Broth dilution looks for growth in wells or tubes with falling amounts of substance.)
Test [9] concerns E. coli KA780. Description: Broth microdilution MIC and MBC. The conditions noted are these: Escherichia coli. The class given is cell-based.
The subject of test [10] is P. mirabilis KA320. Nature of the test: Broth microdilution MIC and MBC. The class given is cell-based. The conditions noted are these: Proteus mirabilis.
Test [11] deals with C. albicans KA205. Description: Broth microdilution MIC and MFC. The class given is cell-based. The following applies: Candida albicans.
Test [12] deals with C. tropicalis KA205. Nature of the test: Broth microdilution MIC and MFC. The class given is cell-based. The following applies: Candida tropicalis.
Test [13] has as its system bacterial isolates. Description: Broth microdilution MIC/MBC, bacterial panel. In kind it is cell-based. The conditions noted are these: pyrrole 6b versus thiophene 6a; bacteria.
Test [14] deals with E. coli Kam3-AcrB. Description: Ethidium bromide. The conditions noted are these: phosphonates 0.06 to 2 μg mL^−1; PaβN 20 μg mL^−1. In kind it is cell-based. The essentials:
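E. coli Kam3-AcrB (pSYC plasmid encoding AcrB) was grown to mid-log phase in TS broth and pelleted at 5000×g for 5 min at 4 °C. Cells were washed twice in PBS pH 7.4 and adjusted to OD600 ≈0.5. Cells were treated with phosphonates (0.06–2 μg mL−1) or 0.1% DMSO for 12 h, then combined with EtBr, 25 mM glucose (final) and PaβN 20 μg mL−1. Fluorescence was read over 38 min, […], as RFU.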

Take `O=[N+]([O-])c1ccc(-c2nn(-c3ccccc3)c3sc(NC(c4ccc[nH]4)P(=O)(Oc4ccccc4)Oc4ccccc4)nc23)cc1` (stereo not shown) [Compound 6b, Diphenyl(((3-(4-nitrophenyl)-1-phenyl-1H-pyrazolo[4,3-d]thiazol-5-yl)amino)(1H-pyrrol-2-yl)methyl)phosphonate]: the zone of inhibition (as a rule, the size of the clear area around the sample on an inoculated plate) at 10 µM in test [1] was 22 ± 0.55 mm; in test [2], 23 ± 0.77 mm; in test [3] it was 24 ± 0.86 mm; in [4], 22 ± 0.12 mm; in test [5], 21 ± 0.91 mm; in [6], 21 ± 0.7 mm. For the same compound, the MIC (in general, the lowest concentration found to suppress growth) came to 0.25 µg/mL (≈ 0.385 µM) in test [7]; 0.125 µg/mL (≈ 0.193 µM) in test [8] (KA112, 24 h); 0.125 µg/mL (≈ 0.193 µM) in [9] (KA780, 24 h); 0.25 µg/mL (≈ 0.385 µM) in [10] (KA320, 24 h); 0.25 µg/mL (≈ 0.385 µM) in test [11] (KA205, 24 h); 0.5 µg/mL (≈ 0.771 µM) in test [12] (KA205, 24 h). The MBC stood at 0.5 µg/mL (≈ 0.771 µM) in test [8] (KA112, read-out: MBC/MIC); 0.5 µg/mL (≈ 0.771 µM) in test [9] (KA780, read-out: MBC/MIC); 1 µg/mL (≈ 1.54 µM) in [10] (KA320, read-out: MBC/MIC). The MFC in test [11] (KA205, read-out: MFC/MIC) turned out to be 1 µg/mL (≈ 1.54 µM); in test [12] (KA205, read-out: MFC/MIC), 1 µg/mL (≈ 1.54 µM). Besides, the “higher activity by MIC” value in test [13] is approximately 8 folds.
Take `NC(N)=NCCC[C@H](NC(=O)[C@@H](N)Cc1ccccc1)C(=O)Nc1ccc2ccccc2c1` [PAβN] (H-Phe-Arg-βNA): the EtBr accumulation entry in test [14] is reported as “increases the accumulation of EtBr”.
